From ChEMBL document CHEMBL1629636, “In vitro susceptibility of Borrelia spielmanii to antimicrobial agents commonly used for treatment of Lyme disease” (2009)
In brackets after ≈: the same amount, converted by molar mass.

Assays:
Assay type in all cases: functional
Borrelia afzelii [1] = test: Antimicrobial activity against Borrelia afzelii isolate G1039 after 72 hrs by colorimetric assay; details: Borreliella afzelii, isolate G1039, 72 h
Procedure, shortened: (§1)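 Tested in microtiter trays preloaded with lyophilized antibiotics; clinical isolates were low-passage (10 to 20 passages). MIC was read by colorimetric assay after 72 h. MBC was defined as 100% killing in liquid medium at 72 h: aliquots from vials showing no growth were diluted 1:1,000 in BSK and checked for regrowth after 3 weeks of subculture. Values are medians of three independent experiments on separate days.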

Borrelia spielmanii [2] = test: Antimicrobial activity against Borrelia spielmanii isolate PC-Eq17 after 72 hrs by colorimetric assay; details: Borreliella spielmanii, isolate PC-Eq17, 72 h; procedure, shortened: as §1
Borrelia spielmanii [3] = test: Antimicrobial activity against Borrelia spielmanii isolate TIsar2 after 72 hrs by colorimetric assay; details: Borreliella spielmanii, isolate TIsar2, 72 h; procedure, shortened: as §1
Borrelia spielmanii [4] = test: Antimicrobial activity against Borrelia spielmanii isolate PAnz after 72 hrs by colorimetric assay; details: Borreliella spielmanii; procedure, shortened: as §1
Borrelia spielmanii [5] = test: Antimicrobial activity against Borrelia spielmanii isolate PHap after 72 hrs by colorimetric assay; details: Borreliella spielmanii; procedure, shortened: as §1
Borrelia = test: Antimicrobial activity against Borrelia clinical isolate after 72 hrs by colorimetric assay; details: for MIC90: Borrelia, 72 h; procedure, shortened: as §1
Borrelia spielmanii [6] = test: Antimicrobial activity against Borrelia spielmanii isolate PMew after 72 hrs by colorimetric assay; details: Borreliella spielmanii; procedure, shortened: as §1
[7] = Antimicrobial activity against Borrelia burgdorferi B31 after 72 hrs by colorimetric assay; details: Borreliella burgdorferi; procedure, shortened: as §1
Borrelia spielmanii [8] = test: Antimicrobial activity against Borrelia spielmanii isolate PJes after 72 hrs by colorimetric assay; details: Borreliella spielmanii; procedure, shortened: as §1
Borrelia garinii [9] = test: Antimicrobial activity against Borrelia garinii isolate PSth after 72 hrs by colorimetric assay; details: Borreliella garinii; procedure, shortened: as §1
Borrelia spielmanii [10] = test: Antimicrobial activity against Borrelia spielmanii isolate PMai after 72 hrs by colorimetric assay; details: Borreliella spielmanii; procedure, shortened: as §1
Staphylococcus aureus = test: Antimicrobial activity against Staphylococcus aureus ATCC 29213 after 72 hrs by colorimetric assay; details: ATCC 29213, 72 h
Procedure, shortened: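 Quality-control MIC followed the CLSI method with two changes: BSK medium was used, and the antibiotic-medium preparation was preincubated for 48 h before testing. Tests were run on three different days, and the MIC reported is the median of the three.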

Borrelia afzelii [11] = test: Antimicrobial activity against Borrelia afzelii isolate FEM1 after 72 hrs by colorimetric assay; details: Borreliella afzelii, isolate FEM1, 72 h; procedure, shortened: as §1
Borrelia spielmanii [12] = test: Antimicrobial activity against Borrelia spielmanii isolate TIsar3 after 72 hrs by colorimetric assay; details: Borreliella spielmanii, isolate TIsar3, 72 h; procedure, shortened: as §1
Borrelia spielmanii [13] = test: Antimicrobial activity against Borrelia spielmanii isolate PSig2 after 72 hrs by colorimetric assay; details: Borreliella spielmanii, isolate PSig2, 72 h; procedure, shortened: as §1
Borrelia garinii [14] = test: Antimicrobial activity against Borrelia garinii isolate M2094 after 72 hrs by colorimetric assay; details: Borreliella garinii, isolate M2094, 72 h; procedure, shortened: as §1
[15] = Antimicrobial activity against Borrelia spielmanii A14S after 72 hrs by colorimetric assay; details: Borreliella spielmanii
Procedure, shortened: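 Low-passage isolates (10 to 20 passages) grown in BSK medium were tested in microtiter trays precoated with lyophilized antimicrobials. MIC was read colorimetrically after 72 h. Independent experiments were run on three different days, and the MIC reported is the median of the three.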

Borrelia burgdorferi = test: Antimicrobial activity against Borrelia burgdorferi isolate LW2 after 72 hrs by colorimetric assay; details: Borreliella burgdorferi, isolate LW2, 72 h; procedure, shortened: as §1
Borrelia garinii [16] = test: Antimicrobial activity against Borrelia garinii isolate G1 after 72 hrs by colorimetric assay; details: Borreliella garinii, isolate G1, 72 h; procedure, shortened: as §1
Borrelia afzelii [17] = test: Antimicrobial activity against Borrelia afzelii isolate G600 after 72 hrs by colorimetric assay; details: Borreliella afzelii, isolate G600, 72 h; procedure, shortened: as §1

Row | SMILES | MBC (Borrelia afzelii [1]) [µg/mL] | MIC (Borrelia afzelii [1]) [µg/mL] | MBC (Borrelia spielmanii [2]) [µg/mL] | MIC (Borrelia spielmanii [2]) [µg/mL] | MBC (Borrelia spielmanii [3]) [µg/mL] | MIC (Borrelia spielmanii [3]) [µg/mL] | MBC (Borrelia spielmanii [4]) [µg/mL] | MIC (Borrelia spielmanii [4]) [µg/mL] | MBC (Borrelia spielmanii [5]) [µg/mL] | MIC (Borrelia spielmanii [5]) [µg/mL] | MBC90 (Borrelia) [µg/mL] | MIC90 (Borrelia) [µg/mL] | MBC (Borrelia spielmanii [6]) [µg/mL] | MIC (Borrelia spielmanii [6]) [µg/mL] | MBC [7] [µg/mL] | MIC [7] [µg/mL] | MBC (Borrelia spielmanii [8]) [µg/mL] | MIC (Borrelia spielmanii [8]) [µg/mL] | MBC (Borrelia garinii [9]) [µg/mL] | MIC (Borrelia garinii [9]) [µg/mL] | further results
1 | CC1(C)S[C@@H]2[C@H](NC(=O)[C@H](N)c3ccc(O)cc3)C(=O)N2[C@H]1C(=O)O [AMOXICILLIN] | 8 (≈ 21.9 µM) | 0.5 (≈ 1.37 µM) | > 16 | 0.5 (≈ 1.37 µM) | 16 (≈ 43.8 µM) | ≤ 0.125 | 16 (≈ 43.8 µM) | 0.25 (≈ 0.684 µM) | > 16 | 2 (≈ 5.47 µM) | >16 | 2 (≈ 5.47 µM) | > 16 | 1 (≈ 2.74 µM) | 16 (≈ 43.8 µM) | 0.5 (≈ 1.37 µM) | 16 (≈ 43.8 µM) | 0.25 (≈ 0.684 µM) | 8 (≈ 21.9 µM) | 0.125 (≈ 0.342 µM) | MBC (Borrelia spielmanii [10]): 8 µg/mL (≈ 21.9 µM); MIC (Borrelia spielmanii [10]): 2 µg/mL (≈ 5.47 µM); MIC (Staphylococcus aureus): 2 µg/mL (≈ 5.47 µM); MBC (Borrelia afzelii [11]): 4 µg/mL (≈ 10.9 µM); MIC (Borrelia afzelii [11]): 4 µg/mL (≈ 10.9 µM); MBC (Borrelia spielmanii [12]): 4 µg/mL (≈ 10.9 µM); MIC (Borrelia spielmanii [12]): 2 µg/mL (≈ 5.47 µM); MBC (Borrelia spielmanii [13]): 16 µg/mL (≈ 43.8 µM); MIC (Borrelia spielmanii [13]): 0.5 µg/mL (≈ 1.37 µM); MBC (Borrelia garinii [14]): 16 µg/mL (≈ 43.8 µM); MIC (Borrelia garinii [14]): 0.25 µg/mL (≈ 0.684 µM); MBC [15]: 16 µg/mL (≈ 43.8 µM); MIC [15]: 0.25 µg/mL (≈ 0.684 µM); MBC (Borrelia burgdorferi): 4 µg/mL (≈ 10.9 µM); MIC (Borrelia burgdorferi): 1 µg/mL (≈ 2.74 µM); MBC (Borrelia garinii [16]): 16 µg/mL (≈ 43.8 µM); MIC (Borrelia garinii [16]): ≤ 0.125 µg/mL; MBC (Borrelia afzelii [17]): 4 µg/mL (≈ 10.9 µM); MIC (Borrelia afzelii [17]): 1 µg/mL (≈ 2.74 µM)
2 | CO/N=C(\C(=O)N[C@@H]1C(=O)N2C(C(=O)O)=C(COC(N)=O)CS[C@H]12)c1ccco1 [CEFUROXIME] | 8 (≈ 18.9 µM) | 0.125 (≈ 0.295 µM) | > 8 | 0.125 (≈ 0.295 µM) | 2 (≈ 4.71 µM) | 0.125 (≈ 0.295 µM) | > 8 | 0.125 (≈ 0.295 µM) | > 8 | 0.25 (≈ 0.589 µM) | >8 | 0.25 (≈ 0.589 µM) | > 8 | 0.125 (≈ 0.295 µM) | > 8 | 0.125 (≈ 0.295 µM) | 8 (≈ 18.9 µM) | 0.125 (≈ 0.295 µM) | > 8 | 0.125 (≈ 0.295 µM) | MBC (Borrelia spielmanii [10]): 8 µg/mL (≈ 18.9 µM); MIC (Borrelia spielmanii [10]): 0.125 µg/mL (≈ 0.295 µM); MIC (Staphylococcus aureus): 2 µg/mL (≈ 4.71 µM); MBC (Borrelia afzelii [11]): > 8 µg/mL; MIC (Borrelia afzelii [11]): 0.5 µg/mL (≈ 1.18 µM); MBC (Borrelia spielmanii [12]): 4 µg/mL (≈ 9.43 µM); MIC (Borrelia spielmanii [12]): 0.5 µg/mL (≈ 1.18 µM); MBC (Borrelia spielmanii [13]): 8 µg/mL (≈ 18.9 µM); MIC (Borrelia spielmanii [13]): 0.125 µg/mL (≈ 0.295 µM); MBC (Borrelia garinii [14]): > 8 µg/mL; MIC (Borrelia garinii [14]): 0.125 µg/mL (≈ 0.295 µM); MBC [15]: 8 µg/mL (≈ 18.9 µM); MIC [15]: 0.125 µg/mL (≈ 0.295 µM); MBC (Borrelia burgdorferi): 8 µg/mL (≈ 18.9 µM); MIC (Borrelia burgdorferi): 0.125 µg/mL (≈ 0.295 µM); MBC (Borrelia garinii [16]): > 8 µg/mL; MIC (Borrelia garinii [16]): 0.125 µg/mL (≈ 0.295 µM); MBC (Borrelia afzelii [17]): 4 µg/mL (≈ 9.43 µM); MIC (Borrelia afzelii [17]): 0.25 µg/mL (≈ 0.589 µM)
3 | CC[C@H]1OC(=O)[C@H](C)[C@@H](O[C@H]2C[C@@](C)(OC)[C@@H](O)[C@H](C)O2)[C@H](C)[C@@H](O[C@@H]2O[C@H](C)C[C@H](N(C)C)[C@H]2O)[C@](C)(OC)C[C@@H](C)C(=O)[C@H](C)[C@@H](O)[C@]1(C)O [CLARITHROMYCIN] | 1 (≈ 1.34 µM) | 0.0039 (≈ 0.00521 µM) | 1 (≈ 1.34 µM) | 0.0019 (≈ 0.00254 µM) | 0.5 (≈ 0.668 µM) | 0.0079 (≈ 0.0106 µM) | 1 (≈ 1.34 µM) | 0.0019 (≈ 0.00254 µM) | 0.5 (≈ 0.668 µM) | 0.0019 (≈ 0.00254 µM) | 1 (≈ 1.34 µM) | 0.0079 (≈ 0.0106 µM) | 1 (≈ 1.34 µM) | 0.0079 (≈ 0.0106 µM) | 2 (≈ 2.67 µM) | 0.0079 (≈ 0.0106 µM) | 0.5 (≈ 0.668 µM) | 0.0039 (≈ 0.00521 µM) | 2 (≈ 2.67 µM) | 0.0079 (≈ 0.0106 µM) | MBC (Borrelia spielmanii [10]): 0.5 µg/mL (≈ 0.668 µM); MIC (Borrelia spielmanii [10]): 0.0019 µg/mL (≈ 0.00254 µM); MIC (Staphylococcus aureus): 0.063 µg/mL (≈ 0.0842 µM); MBC (Borrelia afzelii [11]): 1 µg/mL (≈ 1.34 µM); MIC (Borrelia afzelii [11]): 0.0039 µg/mL (≈ 0.00521 µM); MBC (Borrelia spielmanii [12]): 1 µg/mL (≈ 1.34 µM); MIC (Borrelia spielmanii [12]): 0.0079 µg/mL (≈ 0.0106 µM); MBC (Borrelia spielmanii [13]): 1 µg/mL (≈ 1.34 µM); MIC (Borrelia spielmanii [13]): 0.0019 µg/mL (≈ 0.00254 µM); MBC (Borrelia garinii [14]): 1 µg/mL (≈ 1.34 µM); MIC (Borrelia garinii [14]): 0.0039 µg/mL (≈ 0.00521 µM); MBC [15]: 1 µg/mL (≈ 1.34 µM); MIC [15]: 0.0039 µg/mL (≈ 0.00521 µM); MBC (Borrelia burgdorferi): 4 µg/mL (≈ 5.35 µM); MIC (Borrelia burgdorferi): 0.0039 µg/mL (≈ 0.00521 µM); MBC (Borrelia garinii [16]): 1 µg/mL (≈ 1.34 µM); MIC (Borrelia garinii [16]): 0.0019 µg/mL (≈ 0.00254 µM); MBC (Borrelia afzelii [17]): 0.5 µg/mL (≈ 0.668 µM); MIC (Borrelia afzelii [17]): 0.0079 µg/mL (≈ 0.0106 µM)
4 | C[C@H]1c2cccc(O)c2C(=O)C2=C(O)[C@]3(O)C(=O)C(C(N)=O)=C(O)[C@@H](N(C)C)[C@@H]3[C@@H](O)[C@@H]21.O [DOXYCYCLINE] | 4 | 0.125 | 16 | 0.125 | 16 | 0.25 | 8 | 0.0625 | 16 | 0.0625 | 16 | 0.25 | 16 | 0.5 | 16 | 0.25 | 8 | 0.125 | 32 | 0.25 | MBC (Borrelia spielmanii [10]): 8 µg/mL; MIC (Borrelia spielmanii [10]): 0.125 µg/mL; MIC (Staphylococcus aureus): 0.25 µg/mL; MBC (Borrelia afzelii [11]): 4 µg/mL; MIC (Borrelia afzelii [11]): 0.125 µg/mL; MBC (Borrelia spielmanii [12]): 8 µg/mL; MIC (Borrelia spielmanii [12]): 0.125 µg/mL; MBC (Borrelia spielmanii [13]): 8 µg/mL; MIC (Borrelia spielmanii [13]): 0.125 µg/mL; MBC (Borrelia garinii [14]): 16 µg/mL; MIC (Borrelia garinii [14]): 0.25 µg/mL; MBC [15]: 16 µg/mL; MIC [15]: 0.125 µg/mL; MBC (Borrelia burgdorferi): 32 µg/mL; MIC (Borrelia burgdorferi): 0.125 µg/mL; MBC (Borrelia garinii [16]): 16 µg/mL; MIC (Borrelia garinii [16]): 0.125 µg/mL; MBC (Borrelia afzelii [17]): 2 µg/mL; MIC (Borrelia afzelii [17]): 0.25 µg/mL
